Measured values as given in ChEMBL document CHEMBL4359875, “Development of novel theranostic agents for in vivo amyloid imaging and protective effects on human neuroblastoma cells” (Eur J Med Chem, 2019).
Active and inactive are the calls of the source. The calls are words filed in the database; no cut-off is given here.

Assays:
[1] = Metal chelating activity assessed as compound-Cu2+ complex formation at 20 uM by UV-visible spectroscopy
Outline: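 UV/Vis titration: compound 20 μM in water with CuSO4 added from 0 to 1000 μM. Spectrum recorded after each addition. Triplicate.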

[2] = biological target: T1, Amyloid-beta precursor protein (Homo sapiens, UniProt P05067); test: Binding affinity to amyloid beta 1 to 42 (unknown origin) in PBS buffer at pH 7.4 assessed as increase in red shift in maximum absorption at 0.2 uM by fluorescence based assay
T1 sequence (P05067 whole entry): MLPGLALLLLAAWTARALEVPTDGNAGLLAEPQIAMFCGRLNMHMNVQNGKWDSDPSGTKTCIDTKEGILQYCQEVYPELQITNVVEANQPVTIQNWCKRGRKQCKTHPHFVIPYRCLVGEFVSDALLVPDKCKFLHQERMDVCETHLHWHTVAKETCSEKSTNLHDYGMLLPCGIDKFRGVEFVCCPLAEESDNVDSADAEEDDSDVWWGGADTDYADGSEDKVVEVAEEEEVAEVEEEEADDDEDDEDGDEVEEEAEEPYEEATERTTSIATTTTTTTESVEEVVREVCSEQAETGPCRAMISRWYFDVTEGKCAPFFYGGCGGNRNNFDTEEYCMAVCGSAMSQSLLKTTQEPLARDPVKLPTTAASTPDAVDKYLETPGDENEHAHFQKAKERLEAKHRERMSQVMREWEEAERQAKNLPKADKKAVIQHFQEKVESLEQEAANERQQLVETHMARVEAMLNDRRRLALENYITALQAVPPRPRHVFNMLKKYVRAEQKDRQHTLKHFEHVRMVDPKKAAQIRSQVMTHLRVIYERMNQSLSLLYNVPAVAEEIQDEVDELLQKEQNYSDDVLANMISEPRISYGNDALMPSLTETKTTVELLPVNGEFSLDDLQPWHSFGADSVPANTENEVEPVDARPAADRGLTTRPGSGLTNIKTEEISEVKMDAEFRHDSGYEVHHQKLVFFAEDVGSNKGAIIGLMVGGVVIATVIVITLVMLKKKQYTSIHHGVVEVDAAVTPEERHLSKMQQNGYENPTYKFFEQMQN
Outline: (§1)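 Fluorescence titration in PBS pH 7.4: probe 0.2 μM with stepwise addition of synthetic Aβ1-42 aggregates (0 to 10.0 μM). Emission maxima compared with probe alone in PBS.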

[3] = biological target: T1, Amyloid-beta precursor protein; test: Binding affinity to amyloid beta 1 to 42 (unknown origin) in PBS buffer at pH 7.4 assessed as binding constant by fluorescence based assay
Outline: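 Synthetic Aβ1-42 aggregates in PBS. Kd from a saturation binding assay read by fluorescence. Triplicate, mean ± SD.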

[4] = Photostability of compound; type: physicochemical
[5] = Stability in mouse plasma assessed as remaining compound at 50 uM incubated for 30 to 60 mins by HPLC analysis; type: ADME, cell-free; conditions: read-out: Stability
Outline: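 Compound in ethanol (50 μM) added to plasma (1:9 by volume), with PBS as the standard. Incubated at 37 °C for 30 or 60 min. Mixture treated twice with acetonitrile and centrifuged. Supernatant analysed by HPLC on C18 with CH3CN/H2O 85:15 at 1 mL/min, 30 °C.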

SH-SY5Y = test: Dark toxicity against human SH-SY5Y cells assessed as reduction in cell viability at 50 uM incubated for 24 hrs by MTT assay; type: cell-based
Outline: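 SH-SY5Y seeded at 5000 cells/well and incubated overnight. Compound added at a range of concentrations for 24 h, run with or without light exposure. MTT (5 mg/mL) added for 4 h, then absorbance read at 570 nm.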

[6] = biological target: T1, Amyloid-beta precursor protein; test: Inhibition of amyloid beta 1 to 42 (unknown origin)-induced cytotoxicity in human SH-SY5Y cells at 1 to 5 uM incubated for 24 hrs by MTT assay; type: cell-based
Outline: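 SH-SY5Y at 5000 cells/well, incubated overnight. Treated for 24 h with 5 μM Aβ1-42 monomer plus compound (1 or 5 μM). MTT (5 mg/mL) added for 4 h, absorbance read at 570 nm.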

[7] = biological target: T1, Amyloid-beta precursor protein; test: Inhibition of amyloid beta 1 to 42 (unknown origin)-induced ROS production in human SH-SY5Y cells at 1 and 5 uM incubated for 24 hrs by DCFH-DA staining based fluorescence assay; type: cell-based
Outline: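 SH-SY5Y at 5000 cells/well, incubated overnight. Medium then replaced with Aβ1-42 (2 μM final) alone or with compound (1 and 5 μM) for 24 h at 37 °C, 5% CO2. DCFH-DA 10 μM added for 30 min at 37 °C, cells washed twice. Fluorescence read at ex/em 488/525 nm. Mean ± SD, Student's t test.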

[8] = biological target: T1, Amyloid-beta precursor protein; test: Binding affinity to amyloid beta 1 to 42 (unknown origin) in PBS buffer at pH 7.4 assessed as increase in blue shift in maximum absorption at 0.2 uM by fluorescence based assay; outline: as §1
[9] = biological target: Amyloid-beta precursor protein (Mus musculus) (UniProt P12023); test: Binding affinity to amyloid beta 1 to 42 in double transgenic C57BL/6 APPswe/PSEN1 mouse assessed as plaque formation in cortex region at 1 uM incubated for 5 mins by fluorescence microscopy
Chain of Amyloid-beta precursor protein (Mus musculus) (P12023 whole entry): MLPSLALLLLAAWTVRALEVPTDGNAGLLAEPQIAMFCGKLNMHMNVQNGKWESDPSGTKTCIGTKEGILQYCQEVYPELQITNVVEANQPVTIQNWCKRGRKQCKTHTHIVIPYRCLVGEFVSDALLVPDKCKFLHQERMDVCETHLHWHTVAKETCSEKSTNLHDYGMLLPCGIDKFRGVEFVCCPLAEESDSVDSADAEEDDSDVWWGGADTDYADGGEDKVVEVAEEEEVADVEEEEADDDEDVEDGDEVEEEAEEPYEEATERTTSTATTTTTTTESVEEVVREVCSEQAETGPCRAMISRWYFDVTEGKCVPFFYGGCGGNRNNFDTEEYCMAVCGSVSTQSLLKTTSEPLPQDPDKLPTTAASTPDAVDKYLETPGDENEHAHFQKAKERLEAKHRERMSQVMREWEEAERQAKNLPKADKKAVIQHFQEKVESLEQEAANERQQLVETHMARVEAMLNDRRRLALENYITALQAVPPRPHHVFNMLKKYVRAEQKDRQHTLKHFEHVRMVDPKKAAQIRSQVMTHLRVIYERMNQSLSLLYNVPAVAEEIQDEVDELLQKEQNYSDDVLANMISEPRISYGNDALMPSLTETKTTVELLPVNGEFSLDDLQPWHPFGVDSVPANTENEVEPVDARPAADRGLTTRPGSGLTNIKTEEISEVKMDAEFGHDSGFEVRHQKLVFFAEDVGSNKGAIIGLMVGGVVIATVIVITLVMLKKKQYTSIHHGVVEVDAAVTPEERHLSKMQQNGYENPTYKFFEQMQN
Outline: (§2)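 Frozen brain sections from male APP/PS1 double transgenic mice and age-matched male C57BL/6 wild-type mice, both 10 months old. Sections were washed in PBS to remove OCT, then stained with 1 μM probe or ThT in 10% ethanol for 5 min at room temperature. They were washed twice with ethanol and PBS (0.1 M, pH 7.4) for 10 min. Cortex and hippocampus were imaged by fluorescence microscopy with GFP and Cy5 filter sets.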

[10] = biological target: Amyloid-beta precursor protein (Mus musculus) (UniProt P12023); test: Binding affinity to amyloid beta 1 to 42 in C57BL/6 mouse brain cortex assessed as plague formation at 1 uM incubated for 5 mins by fluorescence microscopy; outline: as §2
Mus musculus [11] = test: In vivo binding affinity to amyloid beta 1 to 42 in APP/PS1 double transgenic C57BL/6 mouse brain assessed as amyloid-beta plaque-compound complex formation at 4 mg/kg, iv measured for 5 to 60 mins by NIR imaging analysis; type: functional, organism-based
Outline: (§3)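 Male APP/PS1 double-transgenic and age-matched wild-type C57BL/6 mice, 12 months old, shaved. Compound 4 mg/kg in 50 μl of 20% DMSO/80% propylene glycol given via tail vein. Mice kept under 2.5% isoflurane in oxygen. Head NIR fluorescence imaged before and at time points from 5 to 60 min after dosing.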

Mus musculus [12] = test: In vivo binding affinity to amyloid beta 1 to 42 in C57BL/6 mouse brain assessed as amyloid-beta plaque-compound complex formation at 4 mg/kg, iv measured for 5 to 60 mins by NIR imaging analysis; type: functional, organism-based; outline: as §3
[13] = biological target: T1, Amyloid-beta precursor protein; test: Inhibition of amyloid beta 1 to 42 aggregation in human SH-SY5Y cells incubated for 48 hrs by fluorescence microscopy; type: cell-based
Outline: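 SH-SY5Y seeded at 2000 cells/well with Aβ1-42 monomer (0.25 μM) alone or plus compound (0.05 or 0.5 μM), 48 h at 37 °C, 5% CO2. Controls got compound after the 2 days. Read as average pixel intensity of four random fields by fluorescence microscopy. Three independent experiments.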

[14] = biological target: Amyloid-beta precursor protein (Mus musculus) (UniProt P12023); test: Binding affinity to amyloid beta 1 to 42 in double transgenic C57BL/6 APPswe/PSEN1 mouse assessed as plaque formation in hippocampus region at 1 uM incubated for 5 mins by fluorescence microscopy; outline: as §2
[15] = biological target: Amyloid-beta precursor protein (Mus musculus) (UniProt P12023); test: Binding affinity to amyloid beta 1 to 42 in C57BL/6 mouse brain hippocampus assessed as plague formation at 1 uM incubated for 5 mins by fluorescence microscopy; outline: as §2

Row | Structure (SMILES) | Activity [1] | fold change (FC) [2] | Kd [3] | Stability [4] | remaining at 50 µM [5] | Activity (SH-SY5Y) | Activity [6] | Activity [7] | fold change (FC) [8] | Activity [9] | Activity [10] | Activity (Mus musculus [11]) | Activity (Mus musculus [12]) | inhibition [13] | Activity [14] | Activity [15]
1 | CN1c2ccccc2Sc2cc(/C=C3/SC(=S)N(CC(=O)N(CC(=O)O)CC(=O)O)C3=O)ccc21 | Active | 2.4 | 76.5 nM | Stable | > 96% | Non-Toxic | Active | Active |  |  |  |  |  |  |  | 
2 | CN1c2ccccc2Sc2cc(/C=C3/SC(=S)N(CC(=O)OCC4COC(C)(C)O4)C3=O)ccc21 (stereo not drawn) |  |  | 24.5 nM | Stable | > 96% | Non-Toxic |  |  | 22 | Active | inactive | Active | inactive | Dose-dependent effect | Active | inactive
3 | CN1c2ccccc2Sc2cc(/C=C3/SC(=S)N(CC(=O)OCC(O)CO)C3=O)ccc21 (stereo not drawn) | Active |  | 34.9 nM | Stable | > 96% | Non-Toxic | Active | Active | 9.5 |  |  |  |  |  |  | 
4 | CCOC(=O)CN(CC(=O)OCC)C(=O)CN1C(=O)/C(=C\c2ccc3c(c2)Sc2ccccc2N3C)SC1=S |  |  | 46.3 nM | Stable | > 96% | Non-Toxic |  |  | 38.3 |  |  |  |  |  |  | 
